According to ChEMBL document CHEMBL3525985, “Regiospecificity and stereospecificity of human UDP-glucuronosyltransferases in the glucuronidation of estriol, 16-epiestriol, 17-epiestriol, and 13-epiestradiol” (Drug Metab Dispos, 2013):

Key:
Format in all cases: ADME
[1] = Drug metabolism in human intestine microsomes assessed as 17-epiestriol-17-glucuronide formation after 15 to 60 mins by Michaelis-Menten equation analysis in presence of UDPGA
Outline: (§1)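 Pooled human intestine microsomes (6 donors), 0.5 or 10 µg, with alamethicin at 5% of total protein. Incubated with 50 mM phosphate pH 7.4, 10 mM MgCl₂, 5 mM UDPGA and 10% DMSO for 15–60 min at 37°C. Each glucuronide regioisomer quantified by HPLC, in triplicate, with substrate consumption at or below 10%.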

[2] = target: T1, UDP-glucuronosyltransferase 1A3 (Homo sapiens, UniProt P35503); assay: Drug metabolism assessed as recombinant human C-terminal His-tagged UGT1A3-mediated 17-epiestriol-3-glucuronide formation at 200 uM after 15 to 60 mins by HPLC analysis in presence of UDPGA; conditions: recombinant enzyme
T1 sequence (P35503 whole entry): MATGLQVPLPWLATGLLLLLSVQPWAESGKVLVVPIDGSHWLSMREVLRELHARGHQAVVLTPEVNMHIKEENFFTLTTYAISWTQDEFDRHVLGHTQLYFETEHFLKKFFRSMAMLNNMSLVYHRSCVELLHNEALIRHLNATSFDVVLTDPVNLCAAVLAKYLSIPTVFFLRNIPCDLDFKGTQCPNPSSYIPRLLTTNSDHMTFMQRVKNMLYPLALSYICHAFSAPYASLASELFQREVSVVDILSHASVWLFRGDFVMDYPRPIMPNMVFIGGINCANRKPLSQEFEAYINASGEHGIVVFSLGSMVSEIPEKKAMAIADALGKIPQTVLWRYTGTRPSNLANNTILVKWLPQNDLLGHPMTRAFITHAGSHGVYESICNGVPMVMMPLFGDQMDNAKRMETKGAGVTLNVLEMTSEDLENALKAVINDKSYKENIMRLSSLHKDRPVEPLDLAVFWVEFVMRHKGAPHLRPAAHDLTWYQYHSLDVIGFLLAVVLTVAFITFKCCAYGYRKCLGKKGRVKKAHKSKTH
Outline: (§2)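 Screening at a single substrate concentration of 200 μM, in triplicate. The reaction used 5 or 50 µg of UGT-enriched insect cell membranes in 50 mM phosphate pH 7.4 with 10 mM MgCl₂ and 5 mM UDPGA, 10% final DMSO. Incubation was 15–60 min at 37°C. Perchloric acid stopped the reaction and supernatants were analysed by HPLC. Controls lacked UDPGA. Rates were normalized to relative UGT expression level.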

[3] = target: T2, UDP-glucuronosyltransferase 2A1 (Homo sapiens, UniProt P0DTE4); assay: Drug metabolism assessed as recombinant human C-terminal His-tagged UGT2A1-mediated 17-epiestriol-17-glucuronide formation at 200 uM after 15 to 60 mins by HPLC analysis in presence of UDPGA; conditions: recombinant enzyme; outline: as §2
T2 sequence (P0DTE4 whole entry): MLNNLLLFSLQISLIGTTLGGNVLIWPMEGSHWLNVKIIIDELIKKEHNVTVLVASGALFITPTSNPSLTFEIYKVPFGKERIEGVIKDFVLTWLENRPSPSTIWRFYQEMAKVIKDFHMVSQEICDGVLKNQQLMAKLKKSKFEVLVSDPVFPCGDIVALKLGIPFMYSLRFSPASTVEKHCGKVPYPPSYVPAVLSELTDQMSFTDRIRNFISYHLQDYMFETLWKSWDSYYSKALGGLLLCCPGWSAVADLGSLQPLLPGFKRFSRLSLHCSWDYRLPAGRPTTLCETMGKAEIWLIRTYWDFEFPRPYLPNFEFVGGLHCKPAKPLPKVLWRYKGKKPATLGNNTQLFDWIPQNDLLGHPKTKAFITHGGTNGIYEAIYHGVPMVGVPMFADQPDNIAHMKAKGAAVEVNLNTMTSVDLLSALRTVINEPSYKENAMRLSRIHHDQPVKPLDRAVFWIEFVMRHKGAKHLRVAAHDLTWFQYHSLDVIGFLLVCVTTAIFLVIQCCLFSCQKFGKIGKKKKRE

[4] = target: T1, UDP-glucuronosyltransferase 1A3; assay: Drug metabolism assessed as recombinant human C-terminal His-tagged UGT1A3-mediated 13-epiestradiol-3-glucuronide formation at 200 uM after 15 to 60 mins by HPLC analysis in presence of UDPGA; conditions: recombinant enzyme; outline: as §2
[5] = target: T2, UDP-glucuronosyltransferase 2A1; assay: Drug metabolism assessed as recombinant human C-terminal His-tagged UGT2A1-mediated 13-epiestradiol-3-glucuronide/13-epiestradiol-17-glucuronide formation at 200 uM after 15 to 60 mins by HPLC analysis in presence of UDPGA; conditions: recombinant enzyme; outline: as §2
[6] = target: T2, UDP-glucuronosyltransferase 2A1; assay: Drug metabolism assessed as recombinant human C-terminal His-tagged UGT2A1-mediated 16-epiestriol-17-glucuronide formation at 200 uM after 15 to 60 mins by HPLC analysis in presence of UDPGA; conditions: recombinant enzyme; outline: as §2
Liver microsome [7] = assay: Drug metabolism in human liver microsomes assessed as 16-epiestriol-16-glucuronide formation after 15 to 60 mins by Michaelis-Menten equation analysis in presence of UDPGA
Outline: as §1, with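 “liver” for “intestine”, “(30” for “(6”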

Liver microsome [8] = assay: Drug metabolism in human liver microsomes assessed as estriol-16-glucuronide formation after 15 to 60 mins by Michaelis-Menten equation analysis in presence of UDPGA
Outline: as §1, with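 “liver” for “intestine”, “(30” for “(6”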

[9] = target: T3, UDP-glucuronosyltransferase 1A4 (Homo sapiens, UniProt P22310); assay: Drug metabolism assessed as recombinant human C-terminal His-tagged UGT1A4-mediated estriol-16-glucuronide formation after 15 to 60 mins by Michaelis-Menten equation analysis in presence of UDPGA; conditions: recombinant enzyme
T3 sequence (P22310 whole entry): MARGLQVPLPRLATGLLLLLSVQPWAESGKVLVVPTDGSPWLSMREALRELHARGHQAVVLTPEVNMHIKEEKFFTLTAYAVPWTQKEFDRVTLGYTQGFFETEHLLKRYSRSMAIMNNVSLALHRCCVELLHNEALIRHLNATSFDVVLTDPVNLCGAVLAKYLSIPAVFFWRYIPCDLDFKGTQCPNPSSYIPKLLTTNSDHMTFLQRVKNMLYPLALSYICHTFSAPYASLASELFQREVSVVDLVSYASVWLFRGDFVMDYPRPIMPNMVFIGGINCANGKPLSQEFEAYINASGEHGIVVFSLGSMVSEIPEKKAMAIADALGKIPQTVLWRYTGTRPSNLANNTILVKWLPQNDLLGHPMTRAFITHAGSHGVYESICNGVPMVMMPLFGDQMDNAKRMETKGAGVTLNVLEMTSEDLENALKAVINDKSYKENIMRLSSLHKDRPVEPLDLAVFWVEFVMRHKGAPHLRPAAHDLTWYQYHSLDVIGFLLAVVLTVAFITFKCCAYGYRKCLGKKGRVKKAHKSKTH

SMILES: C[C@]12CC[C@@H]3c4ccc(O)cc4CC[C@H]3[C@@H]1C[C@@H](O)[C@H]2O
- Km [1]: 1.3 µM
- Vmax [1]: 1633 pmol/min/mg
- Drug metabolism [2]: metabolite_detected
- Drug metabolism [3]: metabolite_detected

SMILES: C[C@@]12CC[C@@H]3c4ccc(O)cc4CC[C@H]3[C@@H]1CC[C@@H]2O
- Drug metabolism [4]: metabolite_detected
- Drug metabolism [5]: metabolite_detected

SMILES: C[C@]12CC[C@@H]3c4ccc(O)cc4CC[C@H]3[C@@H]1C[C@H](O)[C@@H]2O [EPIESTRIOL]
- Drug metabolism [6]: metabolite_detected
- Km (Liver microsome [7]): 33 µM
- Vmax (Liver microsome [7]): 8011 pmol/min/mg

SMILES: C[C@]12CC[C@@H]3c4ccc(O)cc4CC[C@H]3[C@@H]1C[C@@H](O)[C@@H]2O [ESTRIOL]
- Km (Liver microsome [8]): 13 µM
- Vmax (Liver microsome [8]): 4347 pmol/min/mg
- Drug metabolism [9]: 4 pmol/min/mg
